Test [1] relates to THP-1. Kind of test: Induction of pyroptosis in DPP8/9 knockout human THP-1 cells assessed as GSDMD clevage at 20 uM incubated for 24 hrs by immunoblot analysis. Format: functional, cell-based. In short, it runs like this:
(§1)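 Cells (MV4;11, OCI-AML2 or THP-1; WT or the knockout named) plated at 5 × 10^5 cells/well and exposed to 20 μM compound for 24 h. LDH in the supernatant was measured relative to a Triton X-100 lysis control. For immunoblots, cells were washed in PBS, sonicated, protein-normalized, run on SDS-PAGE and probed for GSDMD cleavage. n = 3.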
(In general: A western blot detects proteins with antibodies after separation by electrophoresis.)

Test [2] concerns MV4-11. Kind of test: Induction of pyroptosis in human MV4-11 cells assessed as GSDMD cleavage at 20 uM incubated for 24 hrs by immunoblot analysis. Format: functional, cell-based. In short, it runs like this: as §1
In test [3] the test system is MV4-11. In words: Induction of pyroptosis in CARD8 knockout human MV4-11 cells assessed as GSDMD cleavage at 20 uM incubated for 24 hrs by immunoblot analysis. Format: functional, cell-based. The procedure, abridged:
as §1

In test [4] the test system is OCI-AML2. In words: Induction of pyroptosis in human OCI-AML2 cells assessed as LDH release at 20 uM incubated for 24 hrs. Format: functional, cell-based. The procedure, abridged:
as §1
(Release of lactate dehydrogenase indicates damage to the cell membrane.)

Test [5] concerns THP-1. Kind of test: Induction of pyroptosis in human THP-1 cells assessed as GSDMD cleavage at 20 uM incubated for 24 hrs by immunoblot analysis. The format is functional, cell-based. In short, it runs like this:
as §1

In test [6] the test system is OCI-AML2. In words: Induction of cell death in CARD8 knockout human OCI-AML2 cells assessed as reduction in cell viability incubated for 24 hrs by celltiter-glo assay. Format: functional, cell-based. In short, it runs like this: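 OCI-AML2 cells, WT or CARD8−/−, were grown in RPMI 1640 with 10% FBS and plated at 2000 cells/well. Compound was added over a range of concentrations for 24 h, and viability was then read by CellTiter-Glo luminescence. Means ± SEM, n = 3.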

Test [7] relates to RAW264.7. Kind of test: Induction of pyroptosis in mouse RAW264.7 cells expressing NLRP1B allele 1 assessed as GSDMD clevage at 20 uM incubated for 24 hrs by immunoblot analysis. The format is functional, cell-based. In short, it runs like this: (§2)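 RAW264.7 cells, grown in DMEM with 10% FBS, plated at 5 × 10^5 cells/well and exposed to 20 μM compound for 24 h. Supernatant LDH was measured relative to a Triton X-100 lysis control; lysates were immunoblotted for GSDMD cleavage. n = 3.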

The subject of test [8] is RAW264.7. In words: Induction of pyroptosis in mouse RAW264.7 cells expressing NLRP1B allele 1 assessed as LDH release at 20 uM incubated for 24 hrs. Format: functional, cell-based. In short, it runs like this:
as §2

Test [9] concerns THP-1. Kind of test: Induction of pyroptosis in human THP-1 cells assessed as LDH release at 20 uM incubated for 24 hrs. The format is functional, cell-based. In short, it runs like this:
as §1

Test [10] has as its system MV4-11. Kind of test: Cytotoxicity against human MV4-11 cells assessed as reduction in cell viability incubated for 24 hrs by celltiter-glo assay. Format: functional, cell-based. Conditions: MV4-11, 24 h. The procedure, abridged: (§3)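 MV4;11 cells (WT or CASP1−/−), grown in RPMI 1640 with 10% FBS at 37 °C, 5% CO2, plated 2000 cells/well, dosed by pintool across 100 μM to 15.2 nM in three-fold steps for 24 h. Viability by CellTiter-Glo luminescence after 2 min shaking and 10 min at 25 °C. IC50 as mean ± SEM of three biological replicates.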
(Cellular ATP, detected with luciferase, serves as a proxy for viable cell number.)

The test system of test [11] is THP-1. Kind of test: Induction of pyroptosis in CARD8 knockout human THP-1 cells assessed as GSDMD cleavage at 20 uM incubated for 24 hrs by immunoblot analysis. The format is functional, cell-based. The procedure, abridged:
as §1

Test [12] has as its system THP-1. In words: Induction of pyroptosis in CARD8 knockout human THP-1 cells assessed as LDH release at 20 uM incubated for 24 hrs. Format: functional, cell-based. In short, it runs like this: as §1
Test [13] concerns BMDM. In words: Induction of pyroptosis in C57BL/6J mouse BMDM cells expressing NLRP1A and NLRP1B allele 2 assessed as GSDMD clevage at 20 uM incubated for 24 hrs by immunoblot analysis. Format: functional, cell-based. In short, it runs like this: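 Bone marrow cells from femurs and tibias of 7–12-week-old C57BL/6J mice were RBC-lysed and differentiated for 6 days at 37 °C in DMEM with 10% FBS and 15–20% L-cell medium, then replated. Cells were exposed to 20 μM compound for 24 h. Read-outs were LDH release against a lysis control and GSDMD immunoblot.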

The subject of test [14] is OCI-AML2. Kind of test: Induction of pyroptosis in CARD8 knockout human OCI-AML2 cells assessed as LDH release at 20 uM incubated for 24 hrs. Format: functional, cell-based. The procedure, abridged:
as §1

In test [15] the test system is THP-1. In words: Induction of pyroptosis in PEPD/XPNPEP1 knockout human THP-1 cells assessed as LDH release at 20 uM incubated for 24 hrs. The format is functional, cell-based. The procedure, abridged: as §1
Test [16] has as its system MV4-11. In words: Cytotoxicity against human MV4-11 cells assessed as reduction in cell viability at 1 uM incubated for 24 hrs by celltiter-glo assay relative to control. Format: functional. The procedure, abridged:
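Single-dose viability screen. MV4;11 or OCI-AML2 cells at 2000 cells/well were exposed to 1 μM compound for 24 h. Viability was read by CellTiter-Glo luminescence and expressed as percent inhibition. Values are means of three biological replicates.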

Test [17] has as its system THP-1. Kind of test: Induction of pyroptosis in XPNPEP1 knockout human THP-1 cells assessed as LDH release at 20 uM incubated for 24 hrs. The format is functional, cell-based. In short, it runs like this:
as §1

The test system of test [18] is HEK-293T. Kind of test: Induction of pyroptosis in human HEK293T cells expressing CASP1 and GSDMD cotransfected with dTAG-CARD8ZUC and CARD8 FIIND S297A assessed as destabilization of DPP9-CARD8 ternary complex by measuring LDH release at 20 uM incubated for 6 hrs in presence of dTAG13. The format is functional, cell-based.
Test [19] concerns MV4-11. In words: Induction of cell death in CARD8 knockout human MV4-11 cells assessed as increase in PI uptake at 6.25 uM incubated for 6 hrs by PI staining based fluorescence analysis. The format is functional. The procedure, abridged: (§4)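 PI flux assay. 2 × 10^4 MV4;11 (WT, CARD8−/− or CASP1−/−) or OCI-AML2 cells in RPMI were given compound at 6.25 μM plus PI at 10 μM final. Fluorescence (Ex/Em 535/617 nm) was read every 5 min at 37 °C for 6 h, baseline-corrected to DMSO and normalized to the maximum response. n = 3.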

The subject of test [20] is MV4-11. Kind of test: Induction of cell death in human MV4-11 cells assessed as increase in PI uptake at 6.25 uM incubated for 6 hrs by PI staining based fluorescence analysis. Format: functional. In short, it runs like this:
as §4

Test [21] concerns OCI-AML2. Kind of test: Induction of pyroptosis in CARD8 knockout human OCI-AML2 cells assessed as GSDMD cleavage at 20 uM incubated for 24 hrs by immunoblot analysis. Format: functional, cell-based. The procedure, abridged:
as §1

Test [22] deals with Xaa-Pro aminopeptidase 1 (Homo sapiens, UniProt Q9NQW7). In words: Inhibition of 6-His tagged XPNPEP1 (unknown origin) expressed in Escherichia coli Rosetta DE3 cells using H-Lys(abz)-Pro-Pro-pNA as substrate at 20 uM incubated for 60 mins by fluorescence based analysis relative to control. The procedure, abridged:
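His6-tagged XPNPEP1 was expressed in E. coli Rosetta DE3 (IPTG, 16 h, 37 °C) and purified on TALON resin. Enzyme at 3.5 nM was exposed to compound, then H-Lys(abz)-Pro-Pro-pNA was added at 100 μM final. Fluorescence (Ex/Em 320/410) was followed for 60 min. Single-point inhibition used 20 μM; IC50 as mean ± SEM of three biological replicates.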

Test [23] concerns MV4-11. In words: Cytotoxicity against CASP1 knockout human MV4-11 cells assessed as reduction in cell viability incubated for 24 hrs by celltiter-glo assay. Format: functional, cell-based. Conditions: MV4-11, 24 h. In short, it runs like this: as §3

Results on two compounds are retold here after ChEMBL document CHEMBL5380787, “Optimized M24B Aminopeptidase Inhibitors for CARD8 Inflammasome Activation” (J Med Chem, 2023).

Calls of active or inactive are those of the source. The rule behind the calls is not given here. A value given as a limit tells only on which side of the number the result lay.

Sequence of Xaa-Pro aminopeptidase 1 (Q9NQW7 whole entry): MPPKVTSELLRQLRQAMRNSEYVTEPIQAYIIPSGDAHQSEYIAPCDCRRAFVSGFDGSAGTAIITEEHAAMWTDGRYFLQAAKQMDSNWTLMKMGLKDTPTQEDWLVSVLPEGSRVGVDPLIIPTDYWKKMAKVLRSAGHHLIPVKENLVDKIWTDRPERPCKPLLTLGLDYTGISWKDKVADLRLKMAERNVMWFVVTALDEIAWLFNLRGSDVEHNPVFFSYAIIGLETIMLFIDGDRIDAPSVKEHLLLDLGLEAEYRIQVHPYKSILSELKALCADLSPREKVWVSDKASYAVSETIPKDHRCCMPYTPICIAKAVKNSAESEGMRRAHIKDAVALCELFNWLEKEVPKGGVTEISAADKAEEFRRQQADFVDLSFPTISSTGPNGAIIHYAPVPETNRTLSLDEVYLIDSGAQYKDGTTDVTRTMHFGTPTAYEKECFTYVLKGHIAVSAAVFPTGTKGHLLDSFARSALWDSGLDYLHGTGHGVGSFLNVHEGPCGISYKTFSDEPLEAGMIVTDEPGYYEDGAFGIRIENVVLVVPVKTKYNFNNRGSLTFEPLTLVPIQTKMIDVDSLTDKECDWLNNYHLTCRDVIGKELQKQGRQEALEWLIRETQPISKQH

For orientation: IC50 means the concentration needed to halve the response being measured. For orientation: inhibition means the change of the read-out against control, counted positive when it falls. A low value points to a weak effect. As for `COC(=O)[C@@H]1CCCN1C(=O)[C@@H](O)[C@H](N)CC(C)C`, the outcome in [1], in test [3], in test [6], in test [7], in [8] and in test [11] was inactive. In addition, the result in [12], in test [13], in [14], in [15], in test [19] and in [21] was inactive. The outcome in [2], in test [4], in [5], in [9], in test [17] and in test [18] was Active. Also, the outcome in [20] was Active. The concentration for half-maximal inhibition (IC50) in test [10] was 2.2 µM; in test [23] it was over 100 µM. For the same compound, the Activity in [16] came out at 72%. This compound came in with an inhibition in test [22] of 96%.

Turning to `COC(=O)[C@H](CC(C)C)NC(=O)[C@@H]1CCCN1C(=O)[C@@H](O)[C@H](N)CC(C)C`, the result in [1], in [3], in test [6], in test [7], in test [8] and in [11] was inactive. Also, the result in [12], in test [13], in [14], in test [15], in [19] and in test [21] was inactive. Further, the outcome in test [2], in [4], in test [5], in test [9], in test [17] and in test [18] was Active. For the same compound, in test [20], the outcome was Active. The IC50 in test [10] was 0.27 µM; in test [23] it was over 20 µM. The Activity in [16] is recorded as 45%. Besides, the inhibition in test [22] amounted to 74%.
